{
  "source": "ChEMBL document CHEMBL5674890",
  "about": "“Selective inhibition of CBP/p300 HAT by A-485 results in suppression of lipogenesis and hepatic gluconeogenesis” (Cell Death Dis, 2020)",
  "key": {"[1]": {"test_system": "Mus musculus", "experiment": "Inhibition of hepatic lipogenesis in C57BL/6 mouse supplemented with normal chow diet assessed as decrease in lipid droplet at 20 mg/kg/day, ip administered for 1 week measured by Oil red O staining method", "type": "functional, organism-based", "details": "time 1.0 weeks", "outline": "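Eight-week-old male C57BL/6 mice on normal chow were dosed daily by ip injection at 20 mg·kg−1·day−1 for 7 days, with a vehicle group. Liver sections were stained with Oil red O to view lipid droplets.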"}, "[2]": {"test_system": "Hepatocyte", "experiment": "Inhibition of lipogenesis in mouse primary hepatocytes assessed as increase in FGF21 mRNA expression at 3 uM in presence of 100 nM insulin and 5 to 25 mM glucose measured after 18 hrs by RT-qPCR assay", "type": "functional, cell-based", "outline": "(§1)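 Primary hepatocytes isolated from C57BL/6 mice by two-step perfusion. Cells incubated 18 h with 3 μM inhibitor, with 0 or 100 nM insulin and 5 or 25 mM glucose. Transcripts quantified by SYBR Green RT-qPCR after Trizol RNA extraction; proteins by western blot of lysates. Mean ± SEM.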"}, "[3]": {"biological_target": "T1, CREB-binding protein/Histone acetyltransferase p300 (Homo sapiens) (UniProt Q09472+Q92793)", "T1 sequence (Q09472 whole entry, looked up)": "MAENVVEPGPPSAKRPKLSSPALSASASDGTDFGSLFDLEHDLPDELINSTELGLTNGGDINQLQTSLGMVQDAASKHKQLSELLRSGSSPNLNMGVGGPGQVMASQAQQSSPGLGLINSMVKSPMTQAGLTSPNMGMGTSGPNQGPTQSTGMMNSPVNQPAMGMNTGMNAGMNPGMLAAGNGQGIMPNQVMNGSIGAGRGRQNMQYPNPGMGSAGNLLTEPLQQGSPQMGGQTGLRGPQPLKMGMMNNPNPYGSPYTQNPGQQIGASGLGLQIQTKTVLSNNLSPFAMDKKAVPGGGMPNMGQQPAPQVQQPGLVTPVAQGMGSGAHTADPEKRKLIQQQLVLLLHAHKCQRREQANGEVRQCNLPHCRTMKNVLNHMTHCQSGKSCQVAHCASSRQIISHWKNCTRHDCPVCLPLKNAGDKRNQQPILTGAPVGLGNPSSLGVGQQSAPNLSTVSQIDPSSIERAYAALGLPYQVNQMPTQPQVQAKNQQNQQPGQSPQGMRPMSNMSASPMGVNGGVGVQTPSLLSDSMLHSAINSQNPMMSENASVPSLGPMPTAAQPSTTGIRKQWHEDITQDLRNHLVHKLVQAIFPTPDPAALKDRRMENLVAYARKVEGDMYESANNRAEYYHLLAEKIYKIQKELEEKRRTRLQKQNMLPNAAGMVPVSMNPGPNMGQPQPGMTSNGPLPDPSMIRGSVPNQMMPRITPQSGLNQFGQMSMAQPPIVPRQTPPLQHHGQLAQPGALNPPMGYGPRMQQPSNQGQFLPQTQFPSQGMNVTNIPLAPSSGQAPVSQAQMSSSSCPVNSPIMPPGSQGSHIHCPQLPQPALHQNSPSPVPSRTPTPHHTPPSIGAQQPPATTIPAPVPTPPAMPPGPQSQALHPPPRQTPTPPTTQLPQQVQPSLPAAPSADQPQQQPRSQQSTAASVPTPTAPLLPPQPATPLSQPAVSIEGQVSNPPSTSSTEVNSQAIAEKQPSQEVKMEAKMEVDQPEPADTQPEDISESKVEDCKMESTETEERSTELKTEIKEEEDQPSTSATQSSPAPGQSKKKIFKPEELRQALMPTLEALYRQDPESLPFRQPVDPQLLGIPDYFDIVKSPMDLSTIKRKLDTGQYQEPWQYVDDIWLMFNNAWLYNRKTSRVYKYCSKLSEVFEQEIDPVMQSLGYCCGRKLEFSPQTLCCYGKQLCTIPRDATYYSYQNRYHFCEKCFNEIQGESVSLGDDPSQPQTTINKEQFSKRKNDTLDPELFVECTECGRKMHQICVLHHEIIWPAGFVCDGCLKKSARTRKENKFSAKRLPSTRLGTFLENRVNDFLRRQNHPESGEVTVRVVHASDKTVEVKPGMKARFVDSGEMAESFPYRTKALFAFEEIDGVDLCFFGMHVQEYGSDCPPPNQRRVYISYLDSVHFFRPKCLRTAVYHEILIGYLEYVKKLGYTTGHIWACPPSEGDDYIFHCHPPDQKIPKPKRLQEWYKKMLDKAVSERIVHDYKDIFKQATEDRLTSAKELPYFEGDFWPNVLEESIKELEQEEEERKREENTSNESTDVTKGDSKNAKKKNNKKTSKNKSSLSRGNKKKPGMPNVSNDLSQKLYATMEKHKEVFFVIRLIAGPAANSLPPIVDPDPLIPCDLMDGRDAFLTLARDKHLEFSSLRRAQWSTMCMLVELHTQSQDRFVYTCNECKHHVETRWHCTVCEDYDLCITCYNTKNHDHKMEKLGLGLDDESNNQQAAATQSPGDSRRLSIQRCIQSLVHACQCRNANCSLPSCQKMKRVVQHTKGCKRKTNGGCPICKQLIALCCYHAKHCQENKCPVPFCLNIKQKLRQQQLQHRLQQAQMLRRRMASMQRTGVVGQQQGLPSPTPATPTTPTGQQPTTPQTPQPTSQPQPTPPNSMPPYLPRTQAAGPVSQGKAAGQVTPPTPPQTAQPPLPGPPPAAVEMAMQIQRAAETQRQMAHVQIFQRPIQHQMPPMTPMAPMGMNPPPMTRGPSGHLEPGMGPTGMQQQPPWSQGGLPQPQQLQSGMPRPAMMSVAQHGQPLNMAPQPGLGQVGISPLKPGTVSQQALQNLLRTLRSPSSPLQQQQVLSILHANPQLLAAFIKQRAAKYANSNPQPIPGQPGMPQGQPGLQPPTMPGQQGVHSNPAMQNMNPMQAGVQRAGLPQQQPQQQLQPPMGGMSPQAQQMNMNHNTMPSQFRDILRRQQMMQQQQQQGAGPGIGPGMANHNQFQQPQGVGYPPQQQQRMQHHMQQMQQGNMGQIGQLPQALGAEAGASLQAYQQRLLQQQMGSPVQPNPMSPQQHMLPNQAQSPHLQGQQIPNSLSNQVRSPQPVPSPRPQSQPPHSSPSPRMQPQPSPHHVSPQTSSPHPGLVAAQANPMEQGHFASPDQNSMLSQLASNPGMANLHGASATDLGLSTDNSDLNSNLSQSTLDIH", "T1 sequence (Q92793 whole entry, looked up)": "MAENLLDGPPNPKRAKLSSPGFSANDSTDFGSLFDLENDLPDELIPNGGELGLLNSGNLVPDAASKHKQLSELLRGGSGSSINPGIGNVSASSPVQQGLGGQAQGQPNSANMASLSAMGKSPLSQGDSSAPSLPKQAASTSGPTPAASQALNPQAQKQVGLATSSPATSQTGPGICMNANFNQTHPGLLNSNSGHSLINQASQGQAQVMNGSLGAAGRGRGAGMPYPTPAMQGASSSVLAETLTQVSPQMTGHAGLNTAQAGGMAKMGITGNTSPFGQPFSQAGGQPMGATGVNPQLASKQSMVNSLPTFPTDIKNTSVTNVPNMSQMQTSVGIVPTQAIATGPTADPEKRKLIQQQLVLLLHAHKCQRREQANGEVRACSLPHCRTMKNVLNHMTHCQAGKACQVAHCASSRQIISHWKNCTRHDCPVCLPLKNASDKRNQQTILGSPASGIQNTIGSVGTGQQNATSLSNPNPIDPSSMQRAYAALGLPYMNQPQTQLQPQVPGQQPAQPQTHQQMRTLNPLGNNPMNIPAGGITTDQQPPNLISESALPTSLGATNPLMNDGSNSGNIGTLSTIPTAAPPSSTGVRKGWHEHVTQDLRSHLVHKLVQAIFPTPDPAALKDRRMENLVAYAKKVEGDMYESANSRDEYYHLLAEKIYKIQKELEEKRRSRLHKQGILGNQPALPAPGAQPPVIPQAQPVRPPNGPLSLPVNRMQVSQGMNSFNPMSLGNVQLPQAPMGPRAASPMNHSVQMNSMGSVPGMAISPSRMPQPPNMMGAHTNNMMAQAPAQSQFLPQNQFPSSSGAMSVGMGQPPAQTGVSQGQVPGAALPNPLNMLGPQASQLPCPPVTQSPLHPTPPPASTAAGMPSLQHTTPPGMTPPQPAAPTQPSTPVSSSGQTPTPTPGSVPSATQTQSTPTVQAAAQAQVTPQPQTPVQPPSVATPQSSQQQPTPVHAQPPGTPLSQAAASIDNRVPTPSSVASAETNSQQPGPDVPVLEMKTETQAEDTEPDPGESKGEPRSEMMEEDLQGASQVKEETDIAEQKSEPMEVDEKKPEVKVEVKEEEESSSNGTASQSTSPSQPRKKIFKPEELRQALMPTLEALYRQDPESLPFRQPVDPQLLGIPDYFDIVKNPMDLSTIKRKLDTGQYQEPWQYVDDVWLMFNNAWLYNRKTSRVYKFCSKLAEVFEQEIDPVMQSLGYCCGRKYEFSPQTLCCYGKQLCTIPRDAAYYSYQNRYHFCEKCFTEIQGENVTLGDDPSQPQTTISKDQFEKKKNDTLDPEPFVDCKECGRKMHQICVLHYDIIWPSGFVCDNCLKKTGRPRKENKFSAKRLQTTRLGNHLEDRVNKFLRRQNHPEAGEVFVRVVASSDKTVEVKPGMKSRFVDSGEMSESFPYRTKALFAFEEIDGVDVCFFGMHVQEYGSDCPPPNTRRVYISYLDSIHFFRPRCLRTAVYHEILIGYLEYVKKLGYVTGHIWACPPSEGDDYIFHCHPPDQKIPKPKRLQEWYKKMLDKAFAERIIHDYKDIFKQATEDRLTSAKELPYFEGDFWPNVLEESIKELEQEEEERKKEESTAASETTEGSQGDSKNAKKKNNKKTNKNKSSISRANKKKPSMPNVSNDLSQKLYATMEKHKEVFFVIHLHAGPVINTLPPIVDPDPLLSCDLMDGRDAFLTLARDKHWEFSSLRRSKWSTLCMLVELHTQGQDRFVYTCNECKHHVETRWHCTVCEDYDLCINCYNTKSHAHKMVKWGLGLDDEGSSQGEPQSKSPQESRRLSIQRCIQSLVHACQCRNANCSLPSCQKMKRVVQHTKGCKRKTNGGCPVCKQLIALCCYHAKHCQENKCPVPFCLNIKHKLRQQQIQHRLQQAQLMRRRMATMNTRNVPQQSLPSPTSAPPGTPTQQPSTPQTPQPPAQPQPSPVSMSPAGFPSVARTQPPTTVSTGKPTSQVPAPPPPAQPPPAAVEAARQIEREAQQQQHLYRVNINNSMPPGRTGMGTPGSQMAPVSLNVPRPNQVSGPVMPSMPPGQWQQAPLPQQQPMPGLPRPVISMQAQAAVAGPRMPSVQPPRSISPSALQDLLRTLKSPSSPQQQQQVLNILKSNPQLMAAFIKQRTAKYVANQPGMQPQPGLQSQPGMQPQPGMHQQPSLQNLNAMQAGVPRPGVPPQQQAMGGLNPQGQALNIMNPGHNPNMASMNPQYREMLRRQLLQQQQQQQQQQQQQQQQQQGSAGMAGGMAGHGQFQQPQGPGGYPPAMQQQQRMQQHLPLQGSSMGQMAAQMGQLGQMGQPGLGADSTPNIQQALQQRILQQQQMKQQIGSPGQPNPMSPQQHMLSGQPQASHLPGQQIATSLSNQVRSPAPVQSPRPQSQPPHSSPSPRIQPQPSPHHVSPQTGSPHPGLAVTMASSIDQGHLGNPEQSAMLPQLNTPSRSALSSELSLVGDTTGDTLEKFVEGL", "experiment": "Inhibition of CBP/p300 in mouse primary hepatocytes stimulated with 100 uM 8-Br-cAMP assessed as effect on COP1 protein expression at 3 uM measured after 12 hrs by western blot analysis", "type": "cell-based", "details": "Primary hepatocyte"}, "[4]": {"test_system": "Hepatocyte", "experiment": "Inhibition of glucogenesis in mouse primary hepatocytes stimulated with 100 uM 8-Br-cAMP assessed as decrease in PEPCK mRNA expression at 3 uM measured after 8 hrs by RT-qPCR assay"}, "[5]": {"test_system": "Hepatocyte", "experiment": "Inhibition of lipogenesis in mouse primary hepatocytes assessed as increase in ACO mRNA expression at 3 uM in presence of 100 nM insulin and 5 to 25 mM glucose measured after 18 hrs by RT-qPCR assay", "type": "functional, cell-based", "outline": "as §1"}, "[6]": {"test_system": "Mus musculus", "experiment": "Inhibition of lipogenesis in C57BL/6 mouse supplemented with high-fat diet assessed as decrease in FASN mRNA expression at 20 mg/kg/day, ip administered for 1 week measured by RT-qPCR assay", "type": "functional, organism-based", "details": "time 1.0 weeks", "outline": "(§2)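 Male C57BL/6 mice were fed high-fat diet for 14 weeks from 5 weeks of age, then injected ip with 20 mg·kg−1·day−1 for 7 days or given vehicle. Epididymal and inguinal WAT were weighed, examined by H&E, and analysed. Transcripts were measured by Trizol/SYBR Green RT-qPCR; proteins by western blot. n = 5–9; mean ± SEM.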"}, "[7]": {"test_system": "Mus musculus", "experiment": "Anti-obesity activity in C57BL/6 mouse supplemented with high fat diet assessed as decrease in blood glucose level at 20 mg/kg/day, ip administered for 1 week measured by pyruvate tolerance test", "type": "functional, organism-based", "details": "time 1.0 weeks", "outline": "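High-fat diet male C57BL/6 mice (14 weeks on HFD from 5 weeks of age) dosed ip at 20 mg·kg−1·day−1 for 7 days. 16 h fast, then pyruvate 2 g/kg body weight ip; blood glucose tracked.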"}, "[8]": {"test_system": "Adipocyte", "experiment": "Inhibition of lipogenesis in mouse adipocytes isolated stromal vascular cells assessed as decrease in LPL mRNA expression measured after 24 hrs by RT-qPCR assay", "type": "functional, cell-based", "outline": "(§3)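 Stromal vascular cells from inguinal WAT of C57BL/6 mice, grown in DMEM/F12 + 10% FBS at 37 °C, 10% CO2. At confluence, induced 48 h with 5 μg/ml insulin, 1 μM dexamethasone, 0.5 mM isobutylmethylxanthine, then 6 days in 5 μg/ml insulin; fully differentiated day 8. Mature adipocytes exposed to inhibitor 24 h. Total RNA by Trizol, SYBR Green RT-qPCR; protein by western blot.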"}, "[9]": {"test_system": "Adipocyte", "experiment": "Inhibition of lipogenesis in mouse adipocytes isolated stromal vascular cells assessed as decrease in SCD1 mRNA expression measured after 24 hrs by RT-qPCR assay", "type": "functional, cell-based", "outline": "as §3"}, "[10]": {"test_system": "Mus musculus", "experiment": "Inhibition of lipogenesis in C57BL/6 mouse supplemented with normal chow diet assessed as effect on CPT1alpha mRNA expression at 20 mg/kg/day, ip administered for 1 week measured by RT-qPCR assay", "type": "functional, organism-based", "details": "time 1.0 weeks", "outline": "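Eight-week-old male C57BL/6 mice on normal chow were given 20 mg·kg−1·day−1 ip daily for 7 days or vehicle. Epididymal WAT was collected. Lipogenic, adipogenic and fatty-acid-oxidation transcripts were quantified by Trizol extraction and SYBR Green RT-qPCR. FAS, ACC, PPARγ and C/EBPα protein were assessed by western blot. n = 5–9; mean ± SEM.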"}, "[11]": {"test_system": "Mus musculus", "experiment": "Inhibition of lipogenesis in C57BL/6 mouse supplemented with high-fat diet assessed as decrease in DGAT2 mRNA expression at 20 mg/kg/day, ip administered for 1 week measured by RT-qPCR assay", "type": "functional, organism-based", "details": "time 1.0 weeks", "outline": "as §2"}, "[12]": {"test_system": "Mus musculus", "experiment": "Inhibition of hepatic lipogenesis in C57BL/6 mouse supplemented with normal chow diet assessed as decrease in ChREBP protein expression at 20 mg/kg/day, ip administered for 1 week measured by western blot analysis", "type": "functional, organism-based", "details": "time 1.0 weeks", "outline": "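Normal-chow male C57BL/6 mice, 8 weeks old, were injected ip at 20 mg·kg−1·day−1 daily for 7 days or given vehicle. Liver tissue was homogenized in lysis buffer, and FAS and ChREBP protein were assessed by western blot. n = 5–9.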"}, "[13]": {"test_system": "Mus musculus", "experiment": "Inhibition of hepatic lipogenesis in C57BL/6 mouse supplemented with normal chow diet assessed as effect on MCAD mRNA expression at 20 mg/kg/day, ip administered for 1 week measured by RT-qPCR assay", "type": "functional, organism-based", "details": "time 1.0 weeks", "outline": "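Normal-chow male C57BL/6 mice, 8 weeks old, were injected ip at 20 mg·kg−1·day−1 daily for 7 days or given vehicle. Liver RNA was extracted with Trizol, and fatty-acid-oxidation gene transcripts were quantified by SYBR Green RT-qPCR. n = 5–9; mean ± SEM.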"}, "[14]": {"test_system": "Hepatocyte", "experiment": "Inhibition of lipogenesis in mouse primary hepatocytes assessed as decrease in FASN mRNA expression at 3 uM in presence of 100 nM insulin and 5 to 25 mM glucose measured after 18 hrs by RT-qPCR assay", "type": "functional, cell-based", "outline": "as §1"}, "[15]": {"test_system": "Adipocyte", "experiment": "Inhibition of lipogenesis in mouse adipocytes isolated stromal vascular cells assessed as decrease in adiponectin mRNA expression measured after 24 hrs by RT-qPCR assay", "type": "functional, cell-based", "outline": "as §3"}, "[16]": {"biological_target": "T1, CREB-binding protein/Histone acetyltransferase p300 (Homo sapiens)", "experiment": "Inhibition of CBP/p300 in mouse primary hepatocytes stimulated with 100 uM 8-Br-cAMP assessed as decrease in FOXO1 abundance in nucleus at 3 uM", "type": "cell-based", "details": "Primary hepatocyte", "outline": "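Primary mouse hepatocytes treated with 3 μM compound and 100 μM 8-Br-cAMP. Nuclear and cytoplasmic fractions separated with a commercial kit; FOXO1 detected by western blot.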"}, "[17]": {"test_system": "Hepatocyte", "experiment": "Inhibition of lipogenesis in mouse primary hepatocytes assessed as increase in CPT1alpha mRNA expression at 3 uM in presence of 100 nM insulin and 5 to 25 mM glucose measured after 18 hrs by RT-qPCR assay", "type": "functional, cell-based", "outline": "as §1"}, "[18]": {"test_system": "Hepatocyte", "experiment": "Inhibition of glucogenesis in mouse primary hepatocytes stimulated with 100 uM 8-Br-cAMP assessed as decrease in G6Pc mRNA expression at 3 uM measured after 8 hrs by RT-qPCR assay"}, "[19]": {"test_system": "Hepatocyte", "experiment": "Inhibition of lipogenesis in mouse primary hepatocytes assessed as decrease in ChREBP protein expression at 3 uM in presence of 100 nM insulin and 5 to 25 mM glucose measured after 18 hrs by western blot analysis", "type": "functional, cell-based"}},
  "note": "Activity calls are given as the source filed them. The calls are words filed in the database; no cut-off is given here.",
  "data": [
    {"smiles": "CNC(=O)Nc1ccc2c(c1)CCS21OC(=O)N(CC(=O)N(Cc2ccc(F)cc2)[C@@H](C)C(F)(F)F)C1=O", "note": "(some centres undefined)", "values": [
      {"measurement": "inhibition", "setting": "[1]", "result": "Active"},
      {"measurement": "inhibition", "setting": "[2]", "result": "Active"},
      {"measurement": "inhibition", "setting": "[3]", "result": "inactive"},
      {"measurement": "inhibition", "setting": "[4]", "result": "Active"},
      {"measurement": "inhibition", "setting": "[5]", "result": "Active"},
      {"measurement": "inhibition", "setting": "[6]", "result": "Active"},
      {"measurement": "Activity", "setting": "[7]", "result": "Active"},
      {"measurement": "inhibition", "setting": "[8]", "result": "Active"},
      {"measurement": "inhibition", "setting": "[9]", "result": "Active"},
      {"measurement": "inhibition", "setting": "[10]", "result": "inactive"},
      {"measurement": "inhibition", "setting": "[11]", "result": "Active"},
      {"measurement": "inhibition", "setting": "[12]", "result": "Active"},
      {"measurement": "inhibition", "setting": "[13]", "result": "inactive"},
      {"measurement": "inhibition", "setting": "[14]", "result": "Active"},
      {"measurement": "inhibition", "setting": "[15]", "result": "Active"},
      {"measurement": "inhibition", "setting": "[16]", "result": "Active"},
      {"measurement": "inhibition", "setting": "[17]", "result": "Active"},
      {"measurement": "inhibition", "setting": "[18]", "result": "Active"},
      {"measurement": "inhibition", "setting": "[19]", "result": "Active"}
    ]}
  ]
}
